Data on eleven compounds can be found in ChEMBL document CHEMBL1148770, “Conformation-activity relationship of neuropeptide S and some structural mutants: helicity affects their interaction with the receptor” (J Med Chem, 2007).

Square brackets hold non-standard residues; d marks the D form. Peptide text beside a SMILES is read from it. Aib = CC(C)(N)C(=O)O

One assay has as its target T1, Neuropeptide S receptor (Mus musculus, UniProt Q8BZP8).
T1 sequence (Q8BZP8 whole entry): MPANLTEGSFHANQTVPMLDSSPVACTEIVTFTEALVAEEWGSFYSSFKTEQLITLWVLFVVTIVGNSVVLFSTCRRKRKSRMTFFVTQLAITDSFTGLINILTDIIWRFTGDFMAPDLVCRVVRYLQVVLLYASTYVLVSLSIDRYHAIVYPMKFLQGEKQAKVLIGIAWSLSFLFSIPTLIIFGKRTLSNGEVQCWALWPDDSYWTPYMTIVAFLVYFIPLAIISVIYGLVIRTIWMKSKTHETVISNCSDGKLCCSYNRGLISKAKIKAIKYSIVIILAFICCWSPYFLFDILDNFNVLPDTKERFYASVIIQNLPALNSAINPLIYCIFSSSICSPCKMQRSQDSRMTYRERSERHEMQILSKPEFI
Nature of the assay: Agonist activity at mouse recombinant NPSR expressed in HEK293 cells assessed as calcium mobilization. The assay is classed as functional, cell-based. The method, boiled down:
(§1)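 HEK293 cells stably expressing mouse NPSR, grown in DMEM/10% FBS/2 mM glutamine/hygromycin at 37 °C, 5% CO2. Seeded 50,000 cells/well on poly-D-lysine; next day loaded 30 min at 37 °C with 3 µM Fluo-4 AM, 2.5 mM probenecid, 0.01% pluronic acid. Read in HBSS/20 mM HEPES/probenecid/Brilliant Black at ≈22 °C on FlexStation; peak fluorescence change as % baseline; logistic fit; ≥4 experiments in duplicate.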
On the technique in general: A change in cytosolic calcium serves as a functional read-out for many receptors and channels.

Assay [1] addresses T2, Neuropeptide S receptor (Mus musculus) (UniProt Q8BZP8).
T2 sequence (whole entry): T1 sequence (Q8BZP8 whole entry)
In words: Agonist activity at mouse recombinant NPSR expressed in HEK293 cells assessed as calcium mobilization relative to baseline. The assay is classed as functional, cell-based. The method, boiled down: as §1

As for `CSCC[C@H](NC(=O)[C@@H](C)NC(=O)[C@@H](NC(=O)CNC(=O)[C@@H](NC(=O)CNC(=O)[C@H](CC(N)=O)NC(=O)[C@H](CCCNC(=N)N)NC(=O)[C@H](Cc1ccccc1)NC(=O)[C@@H](N)CO)C(C)C)[C@@H](C)O)C(=O)N[C@@H](CCCCN)C(=O)N[C@@H](CCCCN)C(=O)N[C@H](C(=O)N[C@@H](CO)C(=O)N[C@@H](Cc1ccccc1)C(=O)N[C@@H](CCC(N)=O)C(=O)N[C@@H](CCCNC(=N)N)C(=O)N[C@@H](C)C(=O)N[C@@H](CCCCN)C(=O)N[C@@H](CO)C(=O)O)[C@@H](C)O`, the EC50 (as a rule, the concentration that produces a half-maximal response) on Neuropeptide S receptor was 21.4 nM. Besides, the Emax – broadly, the maximal effect, on the per cent scale that the assay sets – in assay [1] stood at 172%.

For the compound `CSCC[C@H](NC(=O)CNC(=O)[C@@H](NC(=O)[C@@H](C)NC(=O)[C@@H](NC(=O)CNC(=O)[C@H](CC(N)=O)NC(=O)[C@H](CCCNC(=N)N)NC(=O)[C@H](Cc1ccccc1)NC(=O)[C@@H](N)CO)C(C)C)[C@@H](C)O)C(=O)N[C@@H](CCCCN)C(=O)N[C@@H](CCCCN)C(=O)N[C@H](C(=O)N[C@@H](CO)C(=O)N[C@@H](Cc1ccccc1)C(=O)N[C@@H](CCC(N)=O)C(=O)N[C@@H](CCCNC(=N)N)C(=O)N[C@@H](C)C(=O)N[C@@H](CCCCN)C(=O)N[C@@H](CO)C(=O)O)[C@@H](C)O`, the half-maximal effective concentration (EC50) on Neuropeptide S receptor was 23.4 nM. The Emax in assay [1] is 164%.

Consider `CSCC[C@H](NC(=O)[C@H](C)NC(=O)[C@@H](NC(=O)CNC(=O)[C@@H](NC(=O)CNC(=O)[C@H](CC(N)=O)NC(=O)[C@H](CCCNC(=N)N)NC(=O)[C@H](Cc1ccccc1)NC(=O)[C@@H](N)CO)C(C)C)[C@@H](C)O)C(=O)N[C@@H](CCCCN)C(=O)N[C@@H](CCCCN)C(=O)N[C@H](C(=O)N[C@@H](CO)C(=O)N[C@@H](Cc1ccccc1)C(=O)N[C@@H](CCC(N)=O)C(=O)N[C@@H](CCCNC(=N)N)C(=O)N[C@@H](C)C(=O)N[C@@H](CCCCN)C(=O)N[C@@H](CO)C(=O)O)[C@@H](C)O`, for which the EC50 on Neuropeptide S receptor was 23.4 nM. Further, the Emax in assay [1] came out at 164%.

Consider `CSCC[C@H](NC(=O)CNC(=O)[C@@H](NC(=O)[C@H](C)NC(=O)[C@@H](NC(=O)CNC(=O)[C@H](CC(N)=O)NC(=O)[C@H](CCCNC(=N)N)NC(=O)[C@H](Cc1ccccc1)NC(=O)[C@@H](N)CO)C(C)C)[C@@H](C)O)C(=O)N[C@@H](CCCCN)C(=O)N[C@@H](CCCCN)C(=O)N[C@H](C(=O)N[C@@H](CO)C(=O)N[C@@H](Cc1ccccc1)C(=O)N[C@@H](CCC(N)=O)C(=O)N[C@@H](CCCNC(=N)N)C(=O)N[C@@H](C)C(=O)N[C@@H](CCCCN)C(=O)N[C@@H](CO)C(=O)O)[C@@H](C)O`, for which the Emax in assay [1] came to 129%.

In the case of `CSCC[C@H](NC(=O)CNC(=O)[C@@H](NC(=O)CNC(=O)[C@@H](NC(=O)CNC(=O)[C@H](CC(N)=O)NC(=O)[C@H](CCCNC(=N)N)NC(=O)[C@H](Cc1ccccc1)NC(=O)[C@H](C)N)C(C)C)[C@@H](C)O)C(=O)N[C@@H](CCCCN)C(=O)N[C@@H](CCCCN)C(=O)N[C@H](C(=O)N[C@@H](CO)C(=O)N[C@@H](Cc1ccccc1)C(=O)N[C@@H](CCC(N)=O)C(=O)N[C@@H](CCCNC(=N)N)C(=O)N[C@@H](C)C(=O)N[C@@H](CCCCN)C(=O)N[C@@H](CO)C(=O)O)[C@@H](C)O` (H-AFRNGVGTGMKKTSFQRAKS-OH), the EC50 on Neuropeptide S receptor is 26.3 nM. The Emax in assay [1] came to 182%.

For the compound `CSCC[C@H](NC(=O)CNC(=O)[C@@H](NC(=O)CNC(=O)[C@@H](NC(=O)[C@H](C)NC(=O)[C@H](CC(N)=O)NC(=O)[C@H](CCCNC(=N)N)NC(=O)[C@H](Cc1ccccc1)NC(=O)[C@@H](N)CO)C(C)C)[C@@H](C)O)C(=O)N[C@@H](CCCCN)C(=O)N[C@@H](CCCCN)C(=O)N[C@H](C(=O)N[C@@H](CO)C(=O)N[C@@H](Cc1ccccc1)C(=O)N[C@@H](CCC(N)=O)C(=O)N[C@@H](CCCNC(=N)N)C(=O)N[C@@H](C)C(=O)N[C@@H](CCCCN)C(=O)N[C@@H](CO)C(=O)O)[C@@H](C)O` (H-SFRNAVGTGMKKTSFQRAKS-OH), at Neuropeptide S receptor, the EC50 is 24.5 nM. In addition, the Emax in assay [1] stood at 178%.

In the case of `CSCC[C@H](NC(=O)[C@H](C)NC(=O)[C@@H](NC(=O)[C@H](C)NC(=O)[C@@H](NC(=O)CNC(=O)[C@H](CC(N)=O)NC(=O)[C@H](CCCNC(=N)N)NC(=O)[C@H](Cc1ccccc1)NC(=O)[C@@H](N)CO)C(C)C)[C@@H](C)O)C(=O)N[C@@H](CCCCN)C(=O)N[C@@H](CCCCN)C(=O)N[C@@H](C)C(=O)N[C@@H](CO)C(=O)N[C@@H](Cc1ccccc1)C(=O)N[C@@H](CCC(N)=O)C(=O)N[C@@H](CCCNC(=N)N)C(=O)N[C@@H](C)C(=O)N[C@@H](CCCCN)C(=O)N[C@@H](CO)C(=O)O` (H-SFRNGVATAMKKASFQRAKS-OH), the Emax in assay [1] came to 69%.

Take `CSCC[C@H](NC(=O)[C@H](C)NC(=O)[C@@H](NC(=O)CNC(=O)[C@@H](NC(=O)CNC(=O)[C@H](CC(N)=O)NC(=O)[C@H](CCCNC(=N)N)NC(=O)[C@H](Cc1ccccc1)NC(=O)[C@@H](N)CO)C(C)C)[C@@H](C)O)C(=O)N[C@@H](CCCCN)C(=O)N[C@@H](CCCCN)C(=O)N[C@@H](C)C(=O)N[C@@H](CO)C(=O)N[C@@H](Cc1ccccc1)C(=O)N[C@@H](CCC(N)=O)C(=O)N[C@@H](CCCNC(=N)N)C(=O)N[C@@H](C)C(=O)N[C@@H](CCCCN)C(=O)N[C@@H](CO)C(=O)O` (H-SFRNGVGTAMKKASFQRAKS-OH): at Neuropeptide S receptor, the EC50 is 15.1 nM. In assay [1], the Emax was found to be 191%.

Take `CSCC[C@H](NC(=O)CNC(=O)[C@@H](NC(=O)CNC(=O)[C@@H](NC(=O)CNC(=O)[C@H](CC(N)=O)NC(=O)[C@H](CCCNC(=N)N)NC(=O)[C@H](Cc1ccccc1)NC(=O)[C@@H](N)CO)C(C)C)[C@@H](C)O)C(=O)N[C@@H](CCCCN)C(=O)N[C@@H](CCCCN)C(=O)N[C@@H](C)C(=O)N[C@@H](CO)C(=O)N[C@@H](Cc1ccccc1)C(=O)N[C@@H](CCC(N)=O)C(=O)N[C@@H](CCCNC(=N)N)C(=O)N[C@@H](C)C(=O)N[C@@H](CCCCN)C(=O)N[C@@H](CO)C(=O)O` (H-SFRNGVGTGMKKASFQRAKS-OH): on Neuropeptide S receptor, the EC50 was 19.1 nM. Also, the Emax in assay [1] stood at 172%.

For `CSCC[C@H](NC(=O)CNC(=O)[C@@H](NC(=O)C(C)(C)NC(=O)[C@@H](NC(=O)CNC(=O)[C@H](CC(N)=O)NC(=O)[C@H](CCCNC(=N)N)NC(=O)[C@H](Cc1ccccc1)NC(=O)[C@@H](N)CO)C(C)C)[C@@H](C)O)C(=O)N[C@@H](CCCCN)C(=O)N[C@@H](CCCCN)C(=O)N[C@H](C(=O)N[C@@H](CO)C(=O)N[C@@H](Cc1ccccc1)C(=O)N[C@@H](CCC(N)=O)C(=O)N[C@@H](CCCNC(=N)N)C(=O)N[C@@H](C)C(=O)N[C@@H](CCCCN)C(=O)N[C@@H](CO)C(=O)O)[C@@H](C)O` (H-SFRNGV[Aib]TGMKKTSFQRAKS-OH), the Emax in assay [1] stood at 14%.

For the compound `CSCC[C@H](NC(=O)CNC(=O)[C@@H](NC(=O)CNC(=O)[C@@H](NC(=O)CNC(=O)[C@@H]1CCCN1C(=O)[C@H](CCCNC(=N)N)NC(=O)[C@H](Cc1ccccc1)NC(=O)[C@@H](N)CO)C(C)C)[C@@H](C)O)C(=O)N[C@@H](CCCCN)C(=O)N[C@@H](CCCCN)C(=O)N[C@H](C(=O)N[C@@H](CO)C(=O)N[C@@H](Cc1ccccc1)C(=O)N[C@@H](CCC(N)=O)C(=O)N[C@@H](CCCNC(=N)N)C(=O)N[C@@H](C)C(=O)N[C@@H](CCCCN)C(=O)N[C@@H](CO)C(=O)O)[C@@H](C)O` (H-SFRPGVGTGMKKTSFQRAKS-OH), the EC50 at Neuropeptide S receptor was 158 nM.
